MBD2 inh: inhibitors of MBD2 binding to methylated DNA, primary screen, biochemical, TR-FRET, DNA-binding domain, human; hit rate 0.31% among 370,000; MBD2 binding to methylated oligonucleotide; inhibition, % at 4.4 µM; Methyl-CpG-binding domain protein 2 (Homo sapiens), Q9UBB5; AID 686964, 2013; in the data active means inhibition above about 13%
Arrestin-AP2 inh: inhibitors of beta-arrestin/AP2 binding, primary screen, biochemical, GPCR trafficking, flow cytometry; FITC-arrestin peptide / GST-AP2 beads; AP2 beta2 appendage carries R879A mutation; inhibition, % at 10 µM; hit rate 0.31% among 340,000;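 active means inhibition above a set limit, near 3 SD of compounds lacking own fluorescence, cut at about 54% in these data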
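Assay system: GST-AP2 R879A bound to glutathione beads, E. coli-expressed; Medium: PBS with 0.05% Tween 20 and 0.1% BSA; Also added: fluorescein-tagged arrestin peptide at 50 nM final; Timing: 12 min plus 1 h, RT; Measured by: flow cytometry, FL1 (488/535 nm); Evaluation: percent drop in bead-associated FITC signal.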
UHRF1 MBD2 ctr: UHRF1 methylated DNA binding inhibitors, primary screen, counter-screen for MBD2 inhibitor project, biochemical, TR-FRET, human UHRF1, single concentration | E3 ubiquitin-protein ligase UHRF1 (Homo sapiens), Q96T88 | UHRF1 binding to methylated oligo | inhibition, % at 4.4 µM | hit rate 0.75% among 370,000 | AID 687016, 2013; in the data active means inhibition above about 21%;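 further: UHRF1 SRA domain binding a hemimethylated CpG hairpin DNA probe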
Target sequence (Q96T88 whole entry, looked up, the tested form may be a part): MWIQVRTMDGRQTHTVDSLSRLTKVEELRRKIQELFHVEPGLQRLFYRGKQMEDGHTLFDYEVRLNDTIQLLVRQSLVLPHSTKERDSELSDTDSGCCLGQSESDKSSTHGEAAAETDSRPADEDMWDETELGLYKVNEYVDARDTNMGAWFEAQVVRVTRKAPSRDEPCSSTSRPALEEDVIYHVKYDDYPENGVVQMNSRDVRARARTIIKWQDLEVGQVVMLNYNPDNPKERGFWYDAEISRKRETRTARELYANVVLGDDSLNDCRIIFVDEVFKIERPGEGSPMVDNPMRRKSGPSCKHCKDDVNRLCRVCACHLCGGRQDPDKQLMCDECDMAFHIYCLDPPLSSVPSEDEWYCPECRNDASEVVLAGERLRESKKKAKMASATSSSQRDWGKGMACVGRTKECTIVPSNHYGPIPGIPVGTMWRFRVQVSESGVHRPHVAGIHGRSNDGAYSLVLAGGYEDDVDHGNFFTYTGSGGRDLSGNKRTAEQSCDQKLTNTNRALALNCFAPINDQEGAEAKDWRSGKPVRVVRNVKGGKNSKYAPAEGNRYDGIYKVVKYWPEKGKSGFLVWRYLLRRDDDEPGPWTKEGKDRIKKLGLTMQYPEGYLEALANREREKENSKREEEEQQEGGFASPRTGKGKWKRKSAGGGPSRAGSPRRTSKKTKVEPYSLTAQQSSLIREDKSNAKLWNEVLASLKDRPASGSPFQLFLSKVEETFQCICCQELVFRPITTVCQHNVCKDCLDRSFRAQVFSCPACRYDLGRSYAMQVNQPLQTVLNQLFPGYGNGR
Rin1 Abl inh: inhibitors of Rin1-Abl protein binding, primary screen, biochemical, TR-FRET; hit rate 0.4% among 360,000; AID 588664, 2011; inhibition, % at 7.35 µM; Tyrosine-protein kinase ABL1 (Homo sapiens) + Ras and Rab interactor 1 (Homo sapiens), …; in the data active means inhibition above about 5%, passing the limit was not always enough
Beta2AR agonist: beta2AR agonists driving receptor internalization, primary screen, cell-based, FAP fluorogen, flow cytometry. Beta-2 adrenergic receptor (Homo sapiens), P07550. response, % (concentration not given with the values). hit rate 0.43% among 340,000. Am2.2-beta2AR cells;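 active means response above a set limit, near 3 SD of response in nonfluorescent compounds, cut at about 42% in these data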
ABHD5 PLIN5 PPI: ABHD5-PLIN5 interaction inhibitors, primary screen, cell lysate, split luciferase complementation, luminescence. Split G. princeps luciferase complementation, 4 h. inhibition, % at 4 µM. hit rate 0.78% among 360,000. AID 602281, 2012;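 active means inhibition above the mean inhibition across every tested compound plus 3 SD, cut at about 22% in these data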
B2AR ag CP1: beta2AR agonists via receptor internalization, confirmation, cell-based, FAP fluorogen, flow cytometry, single point, cherry pick 1 | percent response (surface receptor), % at 10 µM | Am2.2-beta2AR cells, FAP surface receptor; active compounds read low | shares compounds with Beta2AR agonist | hit rate 25% among 1,100 | AID 540358, 2011;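 active means surface receptor percent response at or below 58%, roughly 3 SD from nonfluorescent compounds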
B2AR FAP counter: fluorescence artifact in beta-2AR agonist FAP counterscreen | shares compounds with Beta2AR agonist | Am2.2 cells, FAP fluorogen flow cytometry; active compounds read low | calls only at 10 µM | 1,100 tested, under 10 active;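 active means percent response below a set limit in fluorescence channel 1 and below 50% in channel 8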
Of the large screens only hits and unclear results are named; the others gave an inactive call (follow-up assays come after a bar, where shown). Rows were chosen to be rich in hits. Some 2.5% of all compounds tested hit in one or more screens of this group.

COc1ccc(S(=O)(=O)N2CCCCCC2)cc1C(=O)N(C)Cc1ccc(OC)c(OC)c1OC	Beta2AR agonist 51 | B2AR ag CP1 inactive | B2AR FAP counter inactive
CCn1c(SCC(=O)c2ccc3c(c2)Cc2ccccc2-3)nnc1-c1ccc(N)cc1	none
Cc1ccccc1N1CCN(c2ncnc3c2cnn3Cc2ccc(Cl)cc2)CC1	Beta2AR agonist 44 | B2AR ag CP1 inactive | B2AR FAP counter inactive
CN(C)CCCn1cnc2c(c1=N)C(c1ccccc1)c1ccc3ccccc3c1O2 (centres undefined)	Beta2AR agonist 44 | B2AR ag CP1 inactive | B2AR FAP counter inactive
COc1cccc(/C=N/NC(=S)Nc2cccc(S(=O)(=O)N(C)C)c2)c1	none | B2AR ag CP1 inactive | B2AR FAP counter inactive
C=CCn1c(SCC(C)=O)nc2scc(-c3ccc(C)o3)c2c1=O	none
Cc1[nH][nH]c(=O)c1C(c1c(C)[nH][nH]c1=O)c1cn(C)c2ccccc12	none
Cc1c(NC(=O)C2CCCN(S(=O)(=O)c3ccccc3[N+](=O)[O-])C2)c(=O)n(-c2ccccc2)n1C (centres undefined)	none (no result: Arrestin-AP2 inh, Rin1 Abl inh, Beta2AR agonist, ABHD5 PLIN5 PPI)
O=C(Nc1ccc(S(=O)(=O)N2CCCCC2c2cccnc2)cc1)c1c(F)cccc1F (centres undefined)	Beta2AR agonist 87 | B2AR ag CP1 49 | B2AR FAP counter inactive
O=S(=O)(Nc1nc2ccccc2s1)c1cc(F)ccc1F	none
CC(=O)c1nnn(-c2cccc([N+](=O)[O-])c2)c1C	none
OCCCNc1ncnc2c1ncn2[C@H]1CN(Cc2cccs2)C[C@@H](CO)O1	none (no result: Arrestin-AP2 inh, Beta2AR agonist)
Cc1noc(C)c1CSc1ncnc2sc3c(c12)CCCCC3	none
COc1ccc(O)c(/C=N/NC(=S)Nc2cccc(S(=O)(=O)N(C)C)c2)c1	none
CC(C)c1ccc(C(=O)NCCCN2CCN(CCCNC(=O)c3ccc(C(C)C)cc3)CC2)cc1	Beta2AR agonist 46 | B2AR ag CP1 inactive | B2AR FAP counter inactive
COc1ccc(S(=O)(=O)Nc2nnc(C(C)(C)C)s2)cc1	none
COc1ccc(CN(C)Cc2c(O)ccc3cc(Br)ccc23)cc1OC	Beta2AR agonist 43 | B2AR ag CP1 inactive | B2AR FAP counter inactive
O=C(Cc1ccc(Cl)c(Cl)c1)Nc1ccc(S(=O)(=O)Nc2ccon2)cc1	none (no result: Arrestin-AP2 inh, Rin1 Abl inh, Beta2AR agonist, ABHD5 PLIN5 PPI)
CC(=O)Nc1ccc(S(=O)(=O)N2CCCCC2c2cccnc2)cc1 (centres undefined)	none | B2AR ag CP1 21 | B2AR FAP counter inactive
CN(C)CCCN(C(=O)c1ccc([N+](=O)[O-])s1)c1nc2cc3c(cc2s1)OCCO3	Beta2AR agonist 42 | B2AR ag CP1 inactive | B2AR FAP counter inactive
CCCCn1c(=N)n(CC(O)COc2cccc(C)c2)c2ccccc21 (centres undefined)	Beta2AR agonist 46 | B2AR ag CP1 inactive | B2AR FAP counter inactive
CCOc1ccccc1OCCCC(=O)Nc1nc2ccccc2[nH]1	none
CCCCC(=O)Nc1ccc(S(=O)(=O)N2CCCCC2c2cccnc2)cc1 (centres undefined)	Beta2AR agonist 129 | B2AR ag CP1 27 | B2AR FAP counter inactive
Cc1c(NC(=O)C2CCCN(S(=O)(=O)c3ccc(Br)s3)C2)c(=O)n(-c2ccccc2)n1C (centres undefined)	none (no result: Arrestin-AP2 inh, Rin1 Abl inh, Beta2AR agonist, ABHD5 PLIN5 PPI)
O=C(OCc1cn(Cc2ccccc2)nn1)N1CCCC1	none (no result: Arrestin-AP2 inh, Rin1 Abl inh, Beta2AR agonist, ABHD5 PLIN5 PPI)
O=C1Nc2ccccc2N(C(=O)c2ccc3ccccc3c2)C1c1nc2ccccc2[nH]1 (centres undefined)	none (no result: Arrestin-AP2 inh, Rin1 Abl inh, Beta2AR agonist)
CC(=O)/C=C/n1c(=S)oc2ccccc21	none (no result: Arrestin-AP2 inh, Rin1 Abl inh, Beta2AR agonist, ABHD5 PLIN5 PPI)
CC(C)=CCC[C@@]1(C(=O)O)[C@H]2CC=C(CO)[C@@H]1CC/C(C)=C/CC/C(C)=C/C2	none (no result: Arrestin-AP2 inh, Rin1 Abl inh, Beta2AR agonist, ABHD5 PLIN5 PPI)
COc1ccccc1CN1C[C@@H]2C[C@@H](c3ccc(C)cc3)N3CCC[C@@]23C1=O	none
O=C(NCCCN1CCN(CCCNC(=O)c2ccc(F)cc2)CC1)c1ccc(F)cc1	none | B2AR ag CP1 inactive | B2AR FAP counter inactive
Cc1cc(N2CCN(c3ccc([N+](=O)[O-])c4cccnc34)CC2)c2ccccc2n1	Beta2AR agonist 95 (no result: MBD2 inh, UHRF1 MBD2 ctr) | B2AR ag CP1 inactive | B2AR FAP counter inactive
O=C1CN(C(=O)COC(=O)c2cc(S(=O)(=O)N3CCOCC3)ccc2Cl)c2ccccc2N1	Beta2AR agonist 42 | B2AR ag CP1 inactive | B2AR FAP counter inactive
CN(C)c1ccc(-c2nnn(CC(=O)Nc3ccccc3N3CCOCC3)n2)cc1	none | B2AR ag CP1 inactive | B2AR FAP counter inactive
COc1ccc(Cl)cc1C(=O)Nc1ccccc1N1CCCCC1	none
CCOc1ccc(-c2cc(C(=O)NCCCn3ccnc3)c3cc(Br)ccc3n2)cc1	Beta2AR agonist 50 | B2AR ag CP1 inactive | B2AR FAP counter inactive
Cc1nc2oc3c(=O)[nH]cnc3c2c2c1COC(C)(C)C2	none | B2AR ag CP1 inactive | B2AR FAP counter inactive
Cc1ccc(N(C)c2nc(N)nc(N)c2N=O)cc1	none (no result: Arrestin-AP2 inh, Rin1 Abl inh, Beta2AR agonist, ABHD5 PLIN5 PPI)
CC(C)(C(=O)O)c1ccc(C(O)CCCN2CCC(C(O)(c3ccccc3)c3ccccc3)CC2)cc1 (centres undefined)	none | B2AR ag CP1 inactive | B2AR FAP counter inactive
COc1ccc(CSc2ccc(-c3nc4ccccn4c3NCc3ccccc3)cc2OC)cc1	Beta2AR agonist 75 | B2AR ag CP1 inactive | B2AR FAP counter inactive
CC(=O)OC1CC(n2ccc(NC(=O)c3ccccc3)nc2=O)OC1CO (centres undefined)	none
